Broadly, the inhibition is the relative decrease from the control value, in per cent. As usually defined, the IC50 is the concentration that inhibits the measured activity by half.

Activity calls are given as the source filed them. No cut-off for these calls is given here. A value given as a limit tells only on which side of the number the result lay.

The values that follow come from ChEMBL document CHEMBL4004835, “Discovery of Novel Disruptor of Silencing Telomeric 1-Like (DOT1L) Inhibitors using a Target-Specific Scoring Function for the (S)-Adenosyl-l-methionine (SAM)-Dependent Methyltransferase Family” (J Med Chem, 2017).

In assay [1] the target is T1, Histone-lysine N-methyltransferase, H3 lysine-79 specific (Homo sapiens, UniProt Q8TEK3). The assay is described as follows: Inhibition of N-terminal 6His-tagged human DOT1L (1 to 416 residues) expressed in Escherichia coli BL21(DE3) at 50 uM preincubated for 15 mins followed by [3H]-SAM addition measured after 120 mins by radioactive methylation assay. A digest of the protocol: (§1)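 DOT1L and compound preincubated 15 min at room temperature; oligonucleosome and 3H-SAM added; reaction 120 min at room temperature, stopped with cold SAM; transferred to 0.5% PEI-pretreated filter plate, washed 3× with water, read by liquid scintillation counting.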
Target sequence in this assay (Q8TEK3 whole entry, looked up, the tested form may be a part): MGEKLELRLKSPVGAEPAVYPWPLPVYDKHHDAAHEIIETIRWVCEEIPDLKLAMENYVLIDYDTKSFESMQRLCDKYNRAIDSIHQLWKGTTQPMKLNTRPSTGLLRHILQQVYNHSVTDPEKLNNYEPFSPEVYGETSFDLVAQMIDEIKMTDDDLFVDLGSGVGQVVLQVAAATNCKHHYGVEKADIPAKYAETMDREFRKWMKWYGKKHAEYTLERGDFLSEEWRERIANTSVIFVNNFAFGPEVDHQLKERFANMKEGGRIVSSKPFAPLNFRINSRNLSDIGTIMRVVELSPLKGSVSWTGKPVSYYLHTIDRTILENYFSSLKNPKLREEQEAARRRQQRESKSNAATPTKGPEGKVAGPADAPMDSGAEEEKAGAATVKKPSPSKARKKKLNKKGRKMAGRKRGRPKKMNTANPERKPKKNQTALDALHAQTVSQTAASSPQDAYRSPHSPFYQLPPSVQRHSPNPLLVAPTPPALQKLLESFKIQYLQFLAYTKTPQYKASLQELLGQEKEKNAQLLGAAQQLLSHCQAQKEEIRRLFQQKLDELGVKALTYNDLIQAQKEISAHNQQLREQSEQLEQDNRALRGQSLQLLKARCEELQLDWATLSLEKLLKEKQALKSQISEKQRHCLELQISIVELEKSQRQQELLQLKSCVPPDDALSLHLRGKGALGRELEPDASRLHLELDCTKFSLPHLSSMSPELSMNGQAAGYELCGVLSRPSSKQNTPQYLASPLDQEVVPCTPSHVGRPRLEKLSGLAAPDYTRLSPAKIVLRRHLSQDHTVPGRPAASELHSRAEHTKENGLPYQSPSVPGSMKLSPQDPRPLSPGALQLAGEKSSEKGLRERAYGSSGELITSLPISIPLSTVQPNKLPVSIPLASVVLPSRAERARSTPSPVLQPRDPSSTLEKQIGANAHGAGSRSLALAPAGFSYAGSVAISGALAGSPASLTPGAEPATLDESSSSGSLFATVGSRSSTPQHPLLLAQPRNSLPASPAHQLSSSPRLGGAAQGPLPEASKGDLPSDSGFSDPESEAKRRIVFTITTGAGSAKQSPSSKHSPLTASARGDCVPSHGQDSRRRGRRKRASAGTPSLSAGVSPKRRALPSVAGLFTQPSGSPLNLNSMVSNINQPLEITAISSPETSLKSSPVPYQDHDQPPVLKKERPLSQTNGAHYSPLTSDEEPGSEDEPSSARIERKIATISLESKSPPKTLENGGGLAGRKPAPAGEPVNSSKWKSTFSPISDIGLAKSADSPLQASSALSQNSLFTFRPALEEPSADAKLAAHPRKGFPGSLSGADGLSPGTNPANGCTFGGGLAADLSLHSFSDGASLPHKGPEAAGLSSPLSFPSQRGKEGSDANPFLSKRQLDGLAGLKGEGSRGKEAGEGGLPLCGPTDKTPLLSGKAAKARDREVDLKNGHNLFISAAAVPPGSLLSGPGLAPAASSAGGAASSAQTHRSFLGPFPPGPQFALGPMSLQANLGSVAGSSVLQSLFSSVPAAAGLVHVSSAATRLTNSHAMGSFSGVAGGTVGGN

For assay [2], the target named is T1, Histone-lysine N-methyltransferase, H3 lysine-79 specific. The assay is described as follows: Inhibition of N-terminal 6His-tagged human DOT1L (1 to 416 residues) expressed in Escherichia coli BL21(DE3) at 50 uM using histone H3 as substrate preincubated for 15 mins followed by SAM addition measured after 60 mins by AlphaLISA assay. A digest of the protocol:
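DOT1L (80 nM final) preincubated with compound 15 min at 25 °C; SAM 1 mM and oligonucleosomes 0.25 ng/μL added in 50 mM Tris-HCl pH 8.0, 150 mM NaCl, 3 mM MgCl2, 0.1% BSA, 60 min at 25 °C; stopped with high-salt buffer; H3K79me2 detected with anti-H3 acceptor beads, biotinylated antibody, then streptavidin donor beads.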
Target sequence in this assay (Q8TEK3 whole entry, looked up, the tested form may be a part): as above

Assay [3] shares this target. The assay is described as follows: Inhibition of N-terminal 6His-tagged human DOT1L (1 to 416 residues) expressed in Escherichia coli BL21(DE3) at preincubated for 15 mins followed by [3H]-SAM addition measured after 120 mins by radioactive methylation assay. A digest of the protocol:
as §1
Target sequence in this assay (Q8TEK3 whole entry, the tested form may be a part): as the sequence (Q8TEK3 whole entry, looked up, the tested form may be a part) above

For assay [4] the target is unchanged. The experiment in a line: Inhibition of N-terminal 6His-tagged human DOT1L (1 to 416 residues) expressed in Escherichia coli BL21(DE3) at 50 and 100 uM preincubated for 15 mins followed by [3H]-SAM addition measured after 120 mins by radioactive methylation assay. Put shortly: as §1
Target sequence in this assay (Q8TEK3 whole entry, looked up, the tested form may be a part): as above

Consider `Cc1ccccc1-c1nn2c(Cn3nnc4ccccc43)nnc2s1`, for which the inhibition in assay [1] was found to be 55%. For `COc1ccccc1-c1nn2c(Cn3nnc4ccccc43)nnc2s1`, the inhibition in assay [1] came out at 55%. For `CC(C)N(CCCNC(=O)Nc1ccc(C(C)(C)C)cc1)C[C@H]1O[C@@H](n2ccc3c(N)ncnc32)[C@H](O)[C@@H]1O`, in assay [2], the inhibition is more than 40%. For `COc1cccc(-c2nn3c(Cn4nnc5ccccc54)nnc3s2)c1`, the inhibition in assay [1] was determined as 70%. Besides, the IC50 in assay [3] was 6.47 µM. On to `Fc1cccc(-c2nn3c(Cn4cnc5ccccc54)nnc3s2)c1`, for which the inhibition in assay [1] was 57%. On to `CC(C)(C)c1ccc(-c2nn3c(Cn4nnc5ccccc54)nnc3s2)cc1`, for which the inhibition in assay [1] amounted to 67%. In addition, the IC50 in assay [3] amounted to 4.48 µM. Turning to `Brc1ccc(-c2nn3c(Cn4nnc5ccccc54)nnc3s2)cc1`, the inhibition in assay [1] came out at 50%.

Take `CCOc1cc(CNCc2ccc(C(=O)O)cc2)ccc1OCc1cccs1`: the inhibition in assay [2] is more than 40%. Also, in assay [4], the inhibition result was “Active”. Take `c1ccc(Cc2nn3c(Cn4nnc5ccccc54)nnc3s2)cc1`: the inhibition in assay [1] amounted to 63%. The concentration for half-maximal inhibition (IC50) in assay [3] was determined as 19.4 µM.

As for `c1ccc2c(c1)nnn2Cc1nnc2sc(-c3ccc4c(c3)OCCO4)nn12`, the inhibition in assay [1] is 66%. Besides, the half-maximal inhibitory concentration (IC50) in assay [3] was 8.4 µM. For `COc1ccc(-c2nn3c(Cn4nnc5ccccc54)nnc3s2)cc1OC`, the inhibition in assay [1] is 56%. The compound `O=C1C/C(=N\Nc2nc(-c3cccc(O)c3)cs2)c2ccccc21` gave an inhibition in assay [2] of more than 40%. Moreover, the inhibition result in assay [4] was “Active”.

`CCCc1nnc2sc(-c3cccc(F)c3)nn12`: in assay [1], the inhibition was 35%. Take `Fc1cccc(-c2nn3c(CN4CCCCC4)nnc3s2)c1`: the inhibition in assay [1] stood at 6%. As for `Fc1cccc(-c2nn3c(-c4ccccc4)nnc3s2)c1`, the inhibition in assay [1] was determined as 15%. For the compound `Fc1cccc(-c2nn3c(Cc4ccccc4F)nnc3s2)c1`, in assay [1], the inhibition amounted to 25%.

As to `c1ccc(-c2nn3c(Cn4nnc5ccccc54)nnc3s2)nc1`, in assay [1], the inhibition is 53%. With `Cc1ccccc1Cc1nnc2sc(-c3cccc(F)c3)nn12`, the inhibition in assay [1] turned out to be 27%. In the case of `c1ccc2c(c1)nnn2Cc1nnc2sc(-c3ccc4c(c3)OCO4)nn12`, the inhibition in assay [1] is 65%. For the same compound, the 50% inhibitory concentration (IC50) in assay [3] is 3.96 µM. `Fc1cccc(-c2nn3c(CCc4ccccc4)nnc3s2)c1`: the inhibition in assay [1] turned out to be 18%. Turning to `COc1ccc(-c2nn3c(Cn4nnc5ccccc54)nnc3s2)cc1`, in assay [1], the inhibition came out at 54%. As for `Fc1ccc(-c2nn3c(Cn4nnc5ccccc54)nnc3s2)cc1`, in assay [1], the inhibition stood at 69%. In assay [3], the IC50 came to 4.64 µM.

For the compound `c1ccc(-c2nn3c(Cn4cnc5ccccc54)nnc3s2)cc1`, in assay [1], the inhibition was 55%. Take `CCOc1ccc(-c2nn3c(Cn4nnc5ccccc54)nnc3s2)cc1`: in assay [1], the inhibition is 50%.

As for `Cc1ccc(-c2nn3c(Cn4cnc5ccccc54)nnc3s2)cc1C`, the inhibition in assay [1] came to 72%. For the same compound, in assay [3], the 50% inhibitory concentration (IC50) came out at 17.4 µM. Consider `Cc1nc2ccccc2n1Cc1nnc2sc(-c3ccc(F)c(Br)c3)nn12`, for which the inhibition in assay [1] was found to be 49%. Compound `Cc1ccc(Cn2c(SCC(=O)N/N=C/c3ccc(O)cc3)nc3ccccc32)cc1` yielded an inhibition in assay [2] of more than 40%. Besides, the inhibition entry in assay [4] was “Active”. With `Fc1cccc(-c2nn3c(CSc4ccccc4)nnc3s2)c1`, in assay [1], the inhibition came out at 21%. On to `Cc1cccc(OCc2nn3c(Cn4nnc5ccccc54)nnc3s2)c1`, for which the inhibition in assay [1] was found to be 50%. With `Brc1cccc(-c2nn3c(Cn4cnc5ccccc54)nnc3s2)c1`, the inhibition in assay [1] stood at 62%. The half-maximal inhibitory concentration (IC50) in assay [3] came to 4.09 µM. Take `c1ccc2c(c1)nnn2Cc1nnc2sc(C34CC5CC(CC(C5)C3)C4)nn12`: in assay [1], the inhibition came to 38%. Same read-out and setting: under `c1coc(-c2nn3c(Cn4nnc5ccccc54)nnc3s2)c1` stands 48%; under `Fc1cccc(-c2nn3c(Cc4ccccc4)nnc3s2)c1`, 33%; under `Cc1ccc(OCc2nn3c(Cn4nnc5ccccc54)nnc3s2)cc1`, 52%. In the case of `CCc1nnc2sc(-c3cccc(F)c3)nn12`, the inhibition in assay [1] amounted to 13%. For the compound `c1ccc(OCc2nn3c(Cn4nnc5ccccc54)nnc3s2)cc1`, the inhibition in assay [1] is 43%.

With `Fc1cccc(-c2nn3c(-c4cccc(F)c4)nnc3s2)c1`, the inhibition in assay [1] amounted to 11%.
